Source: ChEMBL document CHEMBL3864121, “Development of ebsulfur analogues as potent antibacterials against methicillin-resistant Staphylococcus aureus” (Bioorg Med Chem, 2016)
≈ marks a conversion by molar mass, not a printed value.

Columns and labels:
Format in all cases: functional
[1] = system: Staphylococcus aureus; assay: Antibacterial activity against methicillin-resistant Staphylococcus aureus C16 measured after overnight incubation by broth double-dilution method
Procedure, shortened: (§1)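 MIC by broth double-dilution in liquid Mueller-Hinton medium. Values are reported in µg/mL.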

[2] = system: Staphylococcus aureus; assay: Antibacterial activity against methicillin-resistant Staphylococcus aureus USA300 measured after overnight incubation by broth double-dilution method; procedure, shortened: as §1
[3] = system: Staphylococcus aureus; assay: Antibacterial activity against methicillin-resistant Staphylococcus aureus USA600 measured after overnight incubation by broth double-dilution method; procedure, shortened: as §1
[4] = system: Staphylococcus aureus; assay: Antibacterial activity against methicillin-sensitive Staphylococcus aureus ATCC 29213 measured after overnight incubation by broth double-dilution method; procedure, shortened: as §1
[5] = system: Staphylococcus aureus; assay: Antibacterial activity against methicillin-resistant Staphylococcus aureus 2 measured after overnight incubation by broth double-dilution method; procedure, shortened: as §1
[6] = system: Staphylococcus aureus; assay: Antibacterial activity against methicillin-resistant Staphylococcus aureus NRS51 measured after overnight incubation by broth double-dilution method; procedure, shortened: as §1
[7] = system: Staphylococcus aureus; assay: Antibacterial activity against methicillin-resistant Staphylococcus aureus 1 measured after overnight incubation by broth double-dilution method; procedure, shortened: as §1
[8] = system: Staphylococcus aureus; assay: Antibacterial activity against methicillin-resistant Staphylococcus aureus ATCC 33591 measured after overnight incubation by broth double-dilution method; procedure, shortened: as §1
[9] = system: Enterococcus faecalis; assay: Antibacterial activity against Enterococcus faecalis ATCC 29212 measured after overnight incubation by broth double-dilution method
Procedure, shortened: (§2)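 MIC by broth double-dilution in Mueller-Hinton medium. Re-testing at the time-kill inoculum used 1×10^6 CFU/mL.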

[10] = system: Staphylococcus epidermidis; assay: Antibacterial activity against Staphylococcus epidermidis ATCC 35984 measured after overnight incubation by broth double-dilution method; conditions: RP62A; procedure, shortened: as §2
[11] = system: Staphylococcus aureus; assay: Antibacterial activity against methicillin-resistant Staphylococcus aureus C14 measured after overnight incubation by broth double-dilution method; procedure, shortened: as §1
[12] = system: Enterococcus faecalis; assay: Antibacterial activity against Enterococcus faecalis ATCC 49533 measured after overnight incubation by broth double-dilution method; procedure, shortened: as §2
[13] = system: Staphylococcus aureus; assay: Antibacterial activity against methicillin-resistant Staphylococcus aureus USA100 measured after overnight incubation by broth double-dilution method; procedure, shortened: as §1
[14] = system: Staphylococcus aureus; assay: Antibacterial activity against methicillin-resistant Staphylococcus aureus C7 measured after overnight incubation by broth double-dilution method; procedure, shortened: as §1
[15] = system: Staphylococcus aureus; assay: Antibacterial activity against methicillin-resistant Staphylococcus aureus S17 measured after overnight incubation by broth double-dilution method; procedure, shortened: as §1
[16] = system: Enterococcus; assay: Antibacterial activity against Vancomycin-resistant Enterococcus measured after overnight incubation by broth double-dilution method; procedure, shortened: as §1
[17] = system: Staphylococcus aureus; assay: Antibacterial activity against methicillin-resistant Staphylococcus aureus USA200 measured after overnight incubation by broth double-dilution method; procedure, shortened: as §1
[18] = system: Enterococcus faecium; assay: Antibacterial activity against Enterococcus faecium BM4105-RF measured after overnight incubation by broth double-dilution method; procedure, shortened: as §1
[19] = system: Staphylococcus aureus; assay: Antibacterial activity against methicillin-resistant Staphylococcus aureus C19 measured after overnight incubation by broth double-dilution method; procedure, shortened: as §1
[20] = system: Mycolicibacterium smegmatis; assay: Antibacterial activity against Mycobacterium smegmatis MC2-155 measured after overnight incubation by broth double-dilution method; conditions: str. MC2 155; procedure, shortened: as §1
[21] = system: Staphylococcus aureus; assay: Antibacterial activity against methicillin-resistant Staphylococcus aureus C2 measured after overnight incubation by broth double-dilution method; procedure, shortened: as §1
[22] = system: Staphylococcus aureus; assay: Antibacterial activity against methicillin-resistant Staphylococcus aureus G6 measured after overnight incubation by broth double-dilution method; procedure, shortened: as §1
[23] = system: Staphylococcus aureus; assay: Antibacterial activity against methicillin-resistant Staphylococcus aureus G1 measured after overnight incubation by broth double-dilution method; procedure, shortened: as §1
[24] = system: Staphylococcus aureus; assay: Antibacterial activity against methicillin-sensitive Staphylococcus aureus ATCC 6538 measured after overnight incubation by broth double-dilution method; procedure, shortened: as §1
[25] = system: Staphylococcus aureus; assay: Antibacterial activity against methicillin-resistant Staphylococcus aureus S22 measured after overnight incubation by broth double-dilution method; procedure, shortened: as §1
[26] = system: Staphylococcus aureus; assay: Antibacterial activity against methicillin-sensitive Staphylococcus aureus ATCC 25923 measured after overnight incubation by broth double-dilution method; procedure, shortened: as §1
[27] = system: Staphylococcus aureus; assay: Antibacterial activity against methicillin-resistant Staphylococcus aureus G12 measured after overnight incubation by broth double-dilution method; procedure, shortened: as §1
[28] = system: Staphylococcus aureus; assay: Antibacterial activity against methicillin-resistant Staphylococcus aureus S14 measured after overnight incubation by broth double-dilution method; procedure, shortened: as §1
[29] = system: Listeria monocytogenes; assay: Antibacterial activity against Listeria monocytogenes ATCC 19115 measured after overnight incubation by broth double-dilution method; procedure, shortened: as §2
[30] = system: Staphylococcus aureus; assay: Antibacterial activity against methicillin-resistant Staphylococcus aureus NRS77 measured after overnight incubation by broth double-dilution method; procedure, shortened: as §1
[31] = system: Staphylococcus aureus; assay: Antibacterial activity against methicillin-resistant Staphylococcus aureus C1 measured after overnight incubation by broth double-dilution method; procedure, shortened: as §1
[32] = system: Staphylococcus aureus; assay: Antibacterial activity against methicillin-resistant Staphylococcus aureus NRS4 measured after overnight incubation by broth double-dilution method; procedure, shortened: as §1
[33] = system: Staphylococcus aureus; assay: Antibacterial activity against methicillin-resistant Staphylococcus aureus BRS3 measured after overnight incubation by broth double-dilution method; procedure, shortened: as §1
[34] = system: Staphylococcus aureus; assay: Antibacterial activity against methicillin-resistant Staphylococcus aureus G14 measured after overnight incubation by broth double-dilution method; procedure, shortened: as §1
[35] = system: Staphylococcus aureus; assay: Antibacterial activity against methicillin-resistant Staphylococcus aureus S24 measured after overnight incubation by broth double-dilution method; procedure, shortened: as §1

| Structure (SMILES) | MIC [1] [µg/mL] | MIC [2] [µg/mL] | MIC [3] [µg/mL] | MIC [4] [µg/mL] | MIC [5] [µg/mL] | MIC [6] [µg/mL] | MIC [7] [µg/mL] | MIC [8] [µg/mL] | MIC [9] [µg/mL] | MIC [10] [µg/mL] | MIC [11] [µg/mL] | MIC [12] [µg/mL] | MIC [13] [µg/mL] | MIC [14] [µg/mL] | MIC [15] [µg/mL] | MIC [16] [µg/mL] | MIC [17] [µg/mL] | MIC [18] [µg/mL] | MIC [19] [µg/mL] | MIC [20] [µg/mL] | also measured |
| --- | --- | --- | --- | --- | --- | --- | --- | --- | --- | --- | --- | --- | --- | --- | --- | --- | --- | --- | --- | --- | --- |
| CC(C)CCn1c(=O)c2ccccc2[s+]1[O-] (stereo not given) | > 125 | > 125 | > 125 | > 125 | > 125 | > 125 | > 125 | > 125 | > 125 | > 125 | > 125 | > 125 | > 125 | > 125 | > 125 | > 125 | > 125 | > 125 | > 125 | > 125 | MIC [21]: > 125 µg/mL; MIC [22]: > 125 µg/mL; MIC [23]: > 125 µg/mL; MIC [24]: > 125 µg/mL; MIC [25]: > 125 µg/mL; MIC [26]: > 125 µg/mL; MIC [27]: > 125 µg/mL; MIC [28]: > 125 µg/mL; MIC [29]: > 125 µg/mL; MIC [30]: > 125 µg/mL; MIC [31]: > 125 µg/mL; MIC [32]: > 125 µg/mL; MIC [33]: > 125 µg/mL; MIC [34]: > 125 µg/mL; MIC [35]: > 125 µg/mL |
| O=c1c2ccccc2sn1-c1ccc(Cl)cc1 | 3.9 (≈ 14.9 µM) | 3.9 (≈ 14.9 µM) | 2 (≈ 7.64 µM) | 2 (≈ 7.64 µM) | 1 (≈ 3.82 µM) | 3.9 (≈ 14.9 µM) | 1 (≈ 3.82 µM) | 1 (≈ 3.82 µM) | 62.5 (≈ 239 µM) | 1 (≈ 3.82 µM) | 3.9 (≈ 14.9 µM) | > 125 | 2 (≈ 7.64 µM) | 1 (≈ 3.82 µM) | 1 (≈ 3.82 µM) | 0.5 (≈ 1.91 µM) | 2 (≈ 7.64 µM) | 31.3 (≈ 120 µM) | 1 (≈ 3.82 µM) | 3.9 (≈ 14.9 µM) | MIC [21]: 1 µg/mL (≈ 3.82 µM); MIC [22]: 2 µg/mL (≈ 7.64 µM); MIC [23]: 2 µg/mL (≈ 7.64 µM); MIC [24]: 3.9 µg/mL (≈ 14.9 µM); MIC [25]: 2 µg/mL (≈ 7.64 µM); MIC [26]: 2 µg/mL (≈ 7.64 µM); MIC [27]: 2 µg/mL (≈ 7.64 µM); MIC [28]: ≤ 0.25 µg/mL; MIC [29]: 1 µg/mL (≈ 3.82 µM); MIC [30]: 3.9 µg/mL (≈ 14.9 µM); MIC [31]: 2 µg/mL (≈ 7.64 µM); MIC [32]: 3.9 µg/mL (≈ 14.9 µM); MIC [33]: 3.9 µg/mL (≈ 14.9 µM); MIC [34]: 1 µg/mL (≈ 3.82 µM); MIC [35]: 1 µg/mL (≈ 3.82 µM) |
